Results: ChEMBL document CHEMBL3632606, “Structural Optimization of Indole Derivatives Acting at Colchicine Binding Site as Potential Anticancer Agents” (ACS Med Chem Lett, 2015)
The source made the active and inactive calls. The rule behind the calls is not given here.

Key:
[1] = Cytotoxicity against human M14/LCC6R1 cells after 48 hrs by MTS assay; type: functional, cell-based; conditions: M14/LCC6R1, 48 h
[2] = Half life in mouse liver microsomes at 2 uM by LC-MS/MS analysis; type: ADME
[3] = system: DU-145; assay: Cytotoxicity against human paclitaxel-resistant DU145 cells after 48 hrs by MTS assay; type: functional, cell-based; conditions: DU-145, 48 h
[4] = system: A-375; assay: Cytotoxicity against human A375 cells after 48 hrs by MTS assay; type: functional, cell-based; conditions: A-375, 48 h
[5] = system: PC-3; assay: Cytotoxicity against human paclitaxel-resistant PC3 cells after 48 hrs by MTS assay; type: functional, cell-based; conditions: PC-3, 48 h
[6] = Half life in human liver microsomes at 2 uM by LC-MS/MS analysis; type: ADME
[7] = system: PC-3; assay: Cytotoxicity against human PC3 cells after 48 hrs by MTS assay; type: functional, cell-based; conditions: PC-3, 48 h
[8] = system: M14; assay: Cytotoxicity against human M14 cells after 48 hrs by MTS assay; type: functional, cell-based; conditions: M14, 48 h
[9] = system: DU-145; assay: Cytotoxicity against human DU145 cells after 48 hrs by MTS assay; type: functional, cell-based; conditions: DU-145, 48 h
[10] = Cytotoxicity against human WM164 cells after 48 hrs by MTS assay; type: functional, cell-based; conditions: WM164, 48 h
[11] = Cytotoxicity against human PPC1 cells after 48 hrs by MTS assay; type: functional, cell-based; conditions: PPC-1, 48 h
[12] = system: LNCaP; assay: Cytotoxicity against human LNCAP cells after 48 hrs by MTS assay; type: functional, cell-based
[13] = system: A-375; assay: Cell cycle arrest in human A375 cells assessed as accumulation at G2/M phase at 50 nM after 24 hrs using propidium iodide staining by flow cytometry analysis (reference value: 4 +/- 0.5%); type: functional
Summary of the method: (§1)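 Cells treated with test agents for 24 h, then cell cycle distribution measured by flow cytometry; G2/M fraction compared with a vehicle-treated control group; N = 3.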

[14] = biological target: Tubulin (Sus scrofa) (UniProt P02554+P02550); assay: Inhibition of porcine tubulin polymerization measured every 1 min for 60 mins; type: protein assay
Summary of the method: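 In vitro microtubule polymerization run with test agents at 5 or 10 μM. Vehicle, paclitaxel (5 μM) and colchicine (5 μM) were run as controls under the same conditions. Curves are from a representative experiment.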

[15] = system: PC-3; assay: Cell cycle arrest in human PC3 cells assessed as accumulation at G2/M phase at 10 nM after 24 hrs using propidium iodide staining by flow cytometry analysis; type: functional, cell-based; summary of the method: as §1
[16] = system: A-375; assay: Cell cycle arrest in human A375 cells at 10 nM after 24 hrs using propidium iodide staining by flow cytometry analysis; type: functional, cell-based; summary of the method: as §1
[17] = Lipophilicity, log P of the compound; type: physicochemical; conditions: octanol/water

Chain of Tubulin (Sus scrofa) (P02550 whole entry, looked up): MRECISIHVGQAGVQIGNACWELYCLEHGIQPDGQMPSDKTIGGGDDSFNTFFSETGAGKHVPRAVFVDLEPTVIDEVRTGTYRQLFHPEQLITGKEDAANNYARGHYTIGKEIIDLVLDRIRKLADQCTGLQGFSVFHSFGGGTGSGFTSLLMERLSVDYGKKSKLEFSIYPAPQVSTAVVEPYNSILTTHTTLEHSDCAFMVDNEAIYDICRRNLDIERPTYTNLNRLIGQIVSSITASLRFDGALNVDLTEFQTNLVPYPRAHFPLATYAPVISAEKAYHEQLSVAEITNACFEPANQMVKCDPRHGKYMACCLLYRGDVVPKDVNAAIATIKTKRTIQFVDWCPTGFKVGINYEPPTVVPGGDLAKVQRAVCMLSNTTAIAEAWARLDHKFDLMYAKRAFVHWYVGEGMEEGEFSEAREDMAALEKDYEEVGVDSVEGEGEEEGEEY
Chain of Tubulin (Sus scrofa) (P02554 whole entry, looked up): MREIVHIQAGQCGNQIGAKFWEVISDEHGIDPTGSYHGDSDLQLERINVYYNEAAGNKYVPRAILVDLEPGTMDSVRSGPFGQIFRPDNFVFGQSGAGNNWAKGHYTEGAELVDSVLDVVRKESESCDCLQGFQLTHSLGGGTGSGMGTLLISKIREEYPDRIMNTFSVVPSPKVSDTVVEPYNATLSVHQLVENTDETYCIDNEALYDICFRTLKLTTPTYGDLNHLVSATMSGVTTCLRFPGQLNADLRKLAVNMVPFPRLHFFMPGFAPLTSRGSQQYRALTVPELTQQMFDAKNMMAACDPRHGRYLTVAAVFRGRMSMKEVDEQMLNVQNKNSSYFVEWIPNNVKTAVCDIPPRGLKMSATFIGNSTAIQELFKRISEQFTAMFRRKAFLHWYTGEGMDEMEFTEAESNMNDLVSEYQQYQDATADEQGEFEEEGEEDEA

Compound	IC50 [1] [nM]	half-life at 2 µM [2] [min]	IC50 [3] [nM]	IC50 [4] [nM]	IC50 [5] [nM]	half-life at 2 µM [6] [min]	IC50 [7] [nM]	IC50 [8] [nM]	IC50 [9] [nM]	IC50 [10] [nM]	IC50 [11] [nM]	IC50 [12] [nM]	Activity [13] [%]	inhibition [14]	Activity [15]	Activity [16]	logP [17]
COc1cc(-c2nccc3[nH]c(-c4ccc5[nH]ccc5c4)nc23)cc(OC)c1OC	116	16.1	164	22	34	45.4	27	53	121								
COc1cc(-c2ccc3ccnc(-c4cc(OC)c(OC)c(OC)c4)c3c2)cc(OC)c1OC				10700				9740		6670							
Fc1ccc(-c2nccc3ccc(-c4ccc5[nH]ccc5c4)cc23)cc1		2		66		30.7	26	49	47	33	28	38					
COc1cc(-c2nccc3[nH]c(-c4ccc5cc[nH]c5c4)nc23)cc(OC)c1OC	53	27.7	12	3	13	56.3	8	16	12				65.9	Dose-dependent effect	Active	inactive	
COc1cc(-c2nccc3[nH]c(-c4cc5ccccc5[nH]4)nc23)cc(OC)c1OC	191		2040	175	120		170	164	1700								
COc1cc(-c2nccc3[nH]c(-c4cccc5ccn(S(=O)(=O)c6ccccc6)c45)nc23)cc(OC)c1OC	545		> 30000	551	525		623	471	1030								
COc1cc(-c2nccc3[nH]c(-c4cccc5[nH]ccc45)nc23)cc(OC)c1OC	25	10.5	17	3	12	33.1	7	14	14				42	Dose-dependent effect	Active	inactive	
COc1cc(-c2nccc3ccc(-c4ccc5[nH]ccc5c4)cc23)cc(OC)c1OC		2.1		929		38.9	64	74	92	227	61	81					4.63
COc1cc(-c2nccc3[nH]c(-c4cccc5cc[nH]c45)nc23)cc(OC)c1OC	53		> 30000	24	65		43	28	177								
O=S(=O)(c1ccccc1)n1ccc2c(-c3nc4c(Br)nccc4[nH]3)cccc21	> 30000		> 30000	> 30000	> 30000		> 30000	> 30000	> 30000								
COc1cc(-c2nccc3c2NC(c2cccc4cc[nH]c24)N3)cc(OC)c1OC (stereo not drawn)	975		3660	984	689		1240	1060	2540								
COc1cc(-c2nccc3[nH]c(-c4c[nH]c5ccccc45)nc23)cc(OC)c1OC	88		74	16	7		27	26	222								
COc1cc(C(=O)c2cccc(-c3cc4ccccc4[nH]3)c2)cc(OC)c1OC						24	28.2										4.14
COc1cc(-c2nccc3[nH]c(-c4cccc5c4ccn5S(=O)(=O)c4ccccc4)nc23)cc(OC)c1OC	730		325	263	570		956	670	406								
Fc1ccc(-c2ccc3ccnc(-c4ccc(F)cc4)c3c2)cc1				> 30000			> 30000	> 30000	> 30000	> 30000	> 30000	> 30000					
c1cc2ccc(-c3ccc4[nH]ccc4c3)cc2c(-c2ccc3[nH]ccc3c2)n1				93			72	111	113	147	48	98					
